# RGS4 inh = human RGS4 inhibition. P49798. HEK293 M3R/RGS4 inducible, Fluo-4 calcium flux; hits give high values; triggered by carbachol at its EC20. B-score at 10 µM. actives 0.45% (n = 310,000);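 active = B-score, a plate-corrected calcium signal, over three deviations above library mean, with baseline fluorescence within five deviations of library mean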;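 also: RGS4 expression induced by doxycycline in cells with stable M3 receptor; B-score is computed from the integrated fluorescence ratio over baseline after carbachol; higher B-score means a larger calcium signal and so more RGS4 inhibition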
# Target sequence (P49798 whole entry, looked up): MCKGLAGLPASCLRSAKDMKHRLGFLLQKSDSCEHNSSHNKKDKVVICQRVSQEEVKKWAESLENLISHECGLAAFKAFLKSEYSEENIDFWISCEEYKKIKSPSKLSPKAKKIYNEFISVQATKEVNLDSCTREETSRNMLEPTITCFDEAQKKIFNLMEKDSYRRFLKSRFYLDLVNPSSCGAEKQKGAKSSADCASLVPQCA
# MrgX1 agonist = human MrgX1 receptor agonism, primary screen. Q96LB2. MrgX1-HEK293 cells, Fluo-4 calcium fluorescence, agonist mode; hits give high values. B-score at 10 µM. actives 0.44% (n = 310,000). AID 588627;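 active = calcium response B-score plate-corrected fluorescence ratio at least 3 library SD, with starting fluorescence B-score inside 5 SD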
# Target sequence (Q96LB2 whole entry, looked up): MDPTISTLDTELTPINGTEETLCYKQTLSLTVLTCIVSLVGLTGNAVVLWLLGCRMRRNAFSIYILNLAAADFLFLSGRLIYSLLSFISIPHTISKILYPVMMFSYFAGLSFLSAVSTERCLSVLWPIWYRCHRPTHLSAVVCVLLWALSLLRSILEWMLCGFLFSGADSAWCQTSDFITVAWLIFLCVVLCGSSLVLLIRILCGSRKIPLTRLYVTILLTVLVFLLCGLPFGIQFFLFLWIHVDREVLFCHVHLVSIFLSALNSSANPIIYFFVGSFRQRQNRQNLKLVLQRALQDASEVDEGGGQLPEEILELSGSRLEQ
#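 Test system: Stable human MrgX1 HEK293 cell line | Schedule: Overnight plating before 1 h dye loading | Read-out basis: Baseline-normalised fluorescence change ratio, B-scored | Detection: Kinetic calcium dye fluorescence, Fluo-4 NW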
# MrgX1 PAM = allosterically activates human MrgX1 receptor signaling; Q96LB2; MrgX1-HEK293, Fluo-4 calcium flux, FDSS; hits give high values; B-score at 10 µM; actives 0.63% (n = 310,000); AID 588675;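 active = plate-corrected calcium response at least 3 library SD above typical, normal starting fluorescence, not activating the receptor alone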;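 also: compound read alongside a low EC10 to EC30 dose of BAM8-22 agonist; peak minus trough fluorescence over baseline measured at the second addition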
# RGS4 pot = potentiators or activators of RGS4; HEK293 M3R/inducible RGS4, carbachol calcium flux Fluo4; hits give low values; actives 0.92% (n = 310,000); B-score at 10 µM; AID 463111;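 active = B-score of the integrated calcium signal more than 4 SD below the library mean, with starting fluorescence not abnormally high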;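 also: negative B-score means reduced calcium response which marks RGS4 activation or potentiation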
#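 Assay system: Inducible-RGS4 HEK293 cells carrying M3 receptor | Schedule: Compound preincubation 20 min at room temperature before agonist | Signal: Kinetic calcium fluorescence imaging with Fluo4-AM dye, 2 µM | Read-out basis: B score from integrated fluorescence ratio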
# MrgX1 antagonist = antagonists of human MrgX1 receptor. Q96LB2. MRGX1-HEK293 calcium flux, Fluo-4, BAM8-22 antagonism; hits give low values. B-score at 10 µM. actives 1.3% (n = 310,000). AID 588676;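 active = calcium-response B-score plate-corrected more than 3 library SD below zero, starting fluorescence within 5 deviations, no agonist response on first addition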;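 also: peak minus trough fluorescence over baseline after final BAM8-22 challenge near maximal dose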
# MrgX1 antag conf = confirmation of human MrgX1 receptor antagonists | shares compounds with MrgX1 antagonist | MrgX1-HEK293, BAM8-22 calcium flux, Fluo-4; hits give low values | remaining BAM8-22 calcium response % of control (hits give low values), % at 10 µM | actives 19% (n = 2,300) | AID 602420;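 active = remaining agonist calcium response no higher than 100% minus 3 SD of agonist-only control wells, with starting fluorescence near control levels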;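 also: agonist BAM8-22 given at a near maximal EC90 to ECmax level; peak minus minimum fluorescence divided by baseline after agonist addition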
# HEK293 Ca flux = counter-screen for MrgX1 antagonists: effect in parental HEK293 cells | shares compounds with MrgX1 antagonist | Fluo-4 calcium fluorescence, FDSS | fluorescence ratio F(max-min)/F0 at 10 µM | actives 2% (n = 4,000) | AID 624111;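 active = duplicate-averaged calcium fluorescence ratio at least three times the standard deviation of buffer wells, a nonspecific response in parental cells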
# HEK293 Ca counter = counter-screen for MrgX1 allosteric activators: effect in parental HEK293 cells; shares compounds with MrgX1 antagonist; parental HEK293 calcium flux, Fluo-4 fluorescence ratio; hits give high values; fluorescence ratio F(max-min)/F0 at 10 µM; actives 0.4% (n = 4,000);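 active = calcium fluorescence ratio, averaged over duplicates, at least 3 SD of the buffer-well ratio, meaning a nonspecific response in receptor-free cells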;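 also: untransfected parental HEK293 lacking MrgX1 used as counterscreen for MrgX1 allosteric activators; fluorescence change taken during the second addition on a kinetic imager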
# HEK293 Ca cntr2 = activity in parental HEK293 cells lacking MrgX1 receptor; shares compounds with MrgX1 antagonist; Fluo-4 calcium fluorescence (FDSS); hits give high values; fluorescence ratio F(max-min)/F0 at 10 µM; actives 8.7% (n = 4,000);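 active = calcium fluorescence ratio at least three times the spread of buffer wells, meaning a non-specific response in parental cells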
# * hit, by the source's call; i = inactive; . = no result shown. In the library only some 3.5% were active in any assay of this set; here they are far more common.
SMILES,RGS4 inh,MrgX1 agonist,MrgX1 PAM,RGS4 pot,MrgX1 antagonist,MrgX1 antag conf,HEK293 Ca flux,HEK293 Ca counter,HEK293 Ca cntr2
CCOC(=O)N1CCN(C(=O)C2COc3ccccc3O2)CC1 (stereo not drawn),i,i,i,i,-7.8*,i,i,i,i
Cc1cccc(-n2ncc3c2CCCC3NC(=O)C2CCOCC2)c1C (stereo not drawn),i,i,i,i,-5.2*,74%*,i,i,i
O=S(=O)(c1cccc(-c2nc3ccccc3s2)c1)N1CCOCC1,i,i,i,i,i,.,.,.,.
C=CCn1c(CC(=O)OC)csc1=Nc1ccc(C(C)=O)cc1,i,i,i,i,-5.2*,i,i,i,i
O=S1(=O)CCOC[C@H](c2ccccc2)N1Cc1ccccc1F,i,i,i,i,-6.5*,i,i,i,i
CCOC(=O)c1c(C)[nH]c(C(=O)N2CCCC(C(=O)c3cccc(OC)c3)C2)c1C (stereo not drawn),i,i,i,i,i,.,.,.,.
COc1ccccc1N1CCN(CC(O)c2ccc3cc[nH]c3c2)CC1 (stereo not drawn),i,i,i,i,-9.8*,i,i,i,i
CN(CC(=O)Nc1ccc(F)c(F)c1)S(=O)(=O)c1cccc2nsnc12,i,i,i,i,-10*,i,i,i,i
CCn1c2ccccc2c2cc(NC(=O)COC(=O)c3ccc(O)cc3)ccc21,i,i,i,i,-7.7*,i,i,i,i
Cc1ccc2c(c1)CCCN2S(=O)(=O)c1cccc(C(=O)Nc2ccccc2C(=O)O)c1,i,i,i,i,-6.7*,67%*,i,i,i
FC(F)(F)c1ccccc1NC(=S)N1CCN(Cc2ccc3c(c2)OCO3)CC1,i,i,i,i,-7.4*,i,i,i,i
CC(=O)Nc1cccc2c1C(=O)N(c1ccc(C)cc1)C2=O,i,i,i,i,i,.,.,.,.
CSc1nnc(-c2cc(Br)ccc2N=Cc2c(C)[nH]n(-c3ccccc3)c2=O)c(=O)[nH]1,i,i,i,i,i,.,.,.,.
COc1ccc(Cn2nnnc2CN2CCCCCC2)cc1,i,i,i,i,i,.,.,.,.
Cc1nc(=O)c(-c2ccccc2)c(C)n1-c1ccc(C(=O)O)cc1,i,i,i,i,-4.9*,i,i,i,i
Cc1c(CCOC(=O)C23CC4CC(CC(C)(C4)C2)C3)sc[n+]1Cc1ccccc1,i,i,i,i,i,.,.,.,.
COC(=O)C(Cc1ccccc1)NC(=O)c1cc(=O)[nH]c2ccccc12 (stereo not drawn),i,i,i,i,-4.7*,i,i,i,i
O=C(NCc1ccc2c(c1)OCO2)c1cccc(Cl)c1,i,i,i,i,-5.2*,i,i,i,i
CCN(CC)C(=O)c1ccc(NS(=O)(=O)c2ccc3[nH]c(=O)[nH]c3c2)cc1,i,i,i,i,i,.,.,.,.
O=C1/C(=C/c2ccc(O)cc2)SC(=S)N1Cc1cccnc1,i,i,i,i,i,.,.,.,.
O=S(=O)(Cc1cc(NCc2ccccc2)nc(-c2ccccn2)n1)c1ccccc1,i,i,i,i,-5.7*,86%*,i,i,i
Nc1cc(OCC(F)(F)F)cc([N+](=O)[O-])c1,i,i,i,i,i,.,.,.,.
CCOC(=O)c1cccc(C(=O)Nc2nc3ccc(OC)cc3s2)n1,i,i,i,i,-5*,i,i,i,i
COc1ccc(/C=C2\COc3ccccc3C2=O)cc1OC,i,i,i,i,i,.,.,.,.
COc1ccccc1NC(=O)c1oc2ccccc2c1NC(=O)c1ccco1,i,i,i,i,-5.2*,77%*,i,i,i
SMILES,RGS4 inh,MrgX1 agonist,MrgX1 PAM,RGS4 pot,MrgX1 antagonist,MrgX1 antag conf,HEK293 Ca flux,HEK293 Ca counter,HEK293 Ca cntr2
O=C(CNS(=O)(=O)c1ccc2ccccc2c1)OCC(=O)c1ccc(Br)s1,i,i,i,i,i,.,.,.,.
COc1ccc(NC(=O)c2nc[nH]c2C(=O)N2CCN(C(=O)OC(C)(C)C)CC2)cc1,i,i,i,i,-7.7*,i,i,i,i
c1ccc2c(c1)Cc1cc3ccccc3nc1-2,i,i,i,i,i,.,.,.,.
CCOC(=O)C(=Cc1ccc(Br)cc1)C(=O)OCC,i,i,i,i,i,.,.,.,.
CCOC(=O)N1CCC(=NNc2ccnc3cc(Cl)ccc23)CC1,i,i,i,i,i,.,.,.,.
CCOC(=O)Cc1csc(NC(=O)c2c(O)c3c(n(CC(C)C)c2=O)CCCC3)n1,i,i,i,i,-6.8*,81%*,i,i,i
COc1cc(C(=O)NCC2CCCN2S(=O)(=O)c2cccs2)cc(OC)c1OC (stereo not drawn),i,i,i,i,-7.7*,i,i,i,i
COc1ccc(S(=O)(=O)n2ccc(C(C)Oc3ccc(-c4ccccc4)c(F)c3)n2)cc1 (stereo not drawn),i,i,i,i,-6.6*,i,i,i,i
C[C@@]12C(=O)Nc3cc(F)ccc3C(=O)N1[C@H]1c3ccccc3OC[C@@H]1[C@@H]2c1ccccc1,.,i,i,.,-6.2*,82%*,i,i,i
O=C(COC(=O)CC1Sc2ccccc2NC1=O)NCc1ccccc1 (stereo not drawn),i,i,i,i,-11*,i,i,i,i
CCn1c(SCC(=O)Nc2ccc3c(c2)OCCO3)nnc1-c1ccccn1,i,i,i,i,i,.,.,.,.
C=CCOc1cccc(C2C(C(=O)c3ccco3)=C(O)C(=O)N2CCN2CCOCC2)c1 (stereo not drawn),i,i,i,i,i,.,.,.,.
CNc1nnc(-c2ccncc2)s1,i,i,i,i,i,.,.,.,.
CC(C)Oc1ccc(C(=O)NCc2ccco2)cc1,i,i,i,i,-5.9*,i,i,i,i
CN1C(C(=O)NCc2cccc(C(F)(F)F)c2)CC2Cn3c(nc4cc5ccccc5cc43)C21 (stereo not drawn),i,i,i,i,i,.,.,.,.

# Screening results (PubChem BioAssay)
